The results in this text go back to ChEMBL document CHEMBL4480452, “Molecular recognition of a branched peptide with HIV-1 Rev Response Element (RRE) RNA” (Bioorg Med Chem, 2019).

Assay [1] deals with Rev responsive element (RRE) RNA. Put plainly: Binding affinity to HIV-1 rev response element SL-IIB RNA by 2-Aminopurine-based fluorescence spectrophotometric analysis. The assay is classed as nucleic-acid assay, Human immunodeficiency virus 1.
The subject of assay [2] is Rev responsive element (RRE) RNA. Put plainly: Binding affinity to HIV-1 NL4-3 5-32P-labeled rev response element SL-IIB RNA by RNases A and V1 based RNase protection assay. The note with it: Human immunodeficiency virus 1.
Assay [3] has the same test system. Put plainly: Binding affinity to internal loop and upper stem/ apical loop regions of 5-32P-labeled HIV-1 NL4-3 rev response element SL-IIB RNA by RNases A and V1 based RNase protection assay. The assay is classed as nucleic-acid assay. Conditions: Human immunodeficiency virus 1. An outline of the steps:
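5′-32P-labeled RRE SL-IIB (10 nM) with 200 nM unlabeled RNA, refolded at 95 °C for 3 min and snap-cooled. Incubated with peptide (0–20 μM) on ice for 4 h in 10 mM Tris pH 7, 100 mM KCl, 10 mM MgCl2. Digested on ice with RNase V1 (0.002 U, 10 min) or RNase A (20 ng, 1 h). Cleavage read on 12% denaturing PAGE by autoradiography.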

Assay [4] has as its target Rev responsive element (RRE) RNA. Put plainly: Binding affinity to HIV-1 rev response element SL-IIB RNA in presence of 10 times RRE DNA by 2-Aminopurine-based fluorescence spectrophotometric analysis. The assay is classed as nucleic-acid assay, Human immunodeficiency virus 1. The essentials:
(§1)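 Same 2-AP titration, run with 10-fold excess of unlabeled competitor nucleic acid. Conditions: 0.1 μM refolded 2-AP RRE SL-IIB RNA, peptide 0–20 μM, pH 7.0 phosphate/KCl/MgCl2 buffer, ex 310 / em 372 nm. Kd from Hill fit, at least duplicate, SD.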

The test system of assay [5] is Rev responsive element (RRE) RNA. The assay can be described thus: Binding affinity to SL1 and SL2 regions of 234 nucleotide long HIV-1 NL4-3 rev response element RNA by SHAPE-MaP technology assay. The assay is classed as nucleic-acid assay. The note with it: Human immunodeficiency virus 1. The essentials:
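234-nt RRE RNA (5 pmol), renatured then folded at 37 °C for 15 min (70 mM Tris pH 8.0, 180 mM KCl, 8 mM MgCl2, 5% glycerol). Peptide added at 1:1 or 1:10 RNA:peptide for 15 min at 37 °C, then 1M7 for 5 min at 37 °C, with DMSO and denaturing controls. Read by MaP reverse transcription, PCR and sequencing; reactivity compared by nucleotide position.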

Assay [6] addresses Rev responsive element (RRE) RNA. The assay can be described thus: Binding affinity to HIV-1 rev response element SL-IIB RNA in presence of 10 times TAR RNA by 2-Aminopurine-based fluorescence spectrophotometric analysis. The class given is nucleic-acid assay, Human immunodeficiency virus 1. The essentials: as §1
The target is the same in assay [7]. The assay can be described thus: Binding affinity to HIV-1 rev response element SL-IIB RNA in presence of 10 times no bulge RRE RNA by 2-Aminopurine-based fluorescence spectrophotometric analysis. The class given is nucleic-acid assay, Human immunodeficiency virus 1. The essentials: as §1

The structures appear in SMILES notation. Calls of active or inactive are those of the source. The calls are words filed in the database; no cut-off is given here.

One may read the Kd as the constant that tells how readily two partners part at equilibrium. With `N=C(N)N[C@H]1CN[C@H](C(=O)N2C[C@H](N)C[C@@H]2C(=O)NCCN(CC(=O)NCCCC[C@H](NC(=O)CN(CCNC(=O)[C@H]2C[C@@H](N)CN2C(=O)[C@@H]2C[C@@H](NC(=N)N)CN2)C(=O)Cn2cnc3c(=O)[nH]c(N)nc32)C(=O)NCCN(CC(=O)N[C@@H](CCCCNC(=O)c2cnccn2)C(=O)N[C@@H](CCCCNC(=O)c2ccc(B(O)O)cc2)C(=O)N[C@@H](Cc2ccc(O)cc2)C(N)=O)C(=O)Cn2cnc3c(=O)[nH]c(N)nc32)C(=O)Cn2cnc3c(=O)[nH]c(N)nc32)C1`, in assay [1], binding was characterised by a dissociation constant (Kd) of 1.18 µM.

On to `N=C(N)N[C@@H]1C[C@@H](C(=O)N2C[C@H](NC(=N)N)C[C@H]2C(=O)N[C@@H](CCCCNC(=O)c2cnccn2)C(=O)N[C@@H](Cc2ccc(O)cc2)C(N)=O)N(C(=O)[C@H](CCCCNC(=O)[C@H](CCCCNC(=O)c2cnccn2)NC(=O)[C@H]2C[C@@H](NC(=O)[C@@H]3C[C@@H](NC(=N)N)CN3)CN2)NC(=O)[C@H](CCCCNC(=O)c2cnccn2)NC(=O)[C@H]2C[C@@H](NC(=O)[C@@H]3C[C@@H](NC(=N)N)CN3)CN2)C1`, for which binding in assay [1] was put at a Kd of 1.3 µM.

`N=C(N)N[C@H]1CN[C@H](C(=O)N[C@H]2CN[C@@H](C(=O)N[C@@H](Cc3cccc4ccccc34)C(=O)NCCCC[C@H](NC(=O)[C@H](Cc3cccc4ccccc34)NC(=O)[C@H]3C[C@@H](NC(=O)[C@@H]4C[C@@H](NC(=N)N)CN4)CN3)C(=O)NCCN(CC(=O)NCCN(CC(=O)N[C@@H](Cc3cccc4ccccc34)C(=O)N[C@@H](Cc3ccc(O)cc3)C(N)=O)C(=O)Cn3cnc4c(=O)[nH]c(N)nc43)C(=O)Cn3cnc4c(=O)[nH]c(N)nc43)C2)C1` had a Kd in assay [1] of 0.66 µM.

On to `N=C(N)N[C@@H]1C[C@@H](C(=O)NCCN(CC(=O)N[C@@H](CCCCNC(=O)c2ccc(B(O)O)cc2)C(=O)N[C@@H](Cc2ccc(O)cc2)C(N)=O)C(=O)Cn2cnc3c(=O)[nH]c(N)nc32)N(C(=O)[C@H](CCCCNC(=O)[C@@H]2C[C@@H](NC(=N)N)CN2C(=O)[C@H]2C[C@@H](NC(=O)[C@@H]3C[C@@H](NC(=N)N)CN3)CN2)NC(=O)[C@@H]2C[C@@H](NC(=N)N)CN2C(=O)[C@H]2C[C@@H](NC(=O)[C@@H]3C[C@@H](NC(=N)N)CN3)CN2)C1`, for which, in assay [1], the Kd worked out at 0.63 µM.

`N=C(N)N[C@@H]1C[C@@H](C(=O)NCCN(CC(=O)N[C@@H](CCCCNC(=O)c2ccc(B(O)O)cc2)C(=O)N[C@@H](Cc2ccc(O)cc2)C(N)=O)C(=O)Cn2cnc3c(=O)[nH]c(N)nc32)N(C(=O)[C@H](CCCCNC(=O)[C@@H]2C[C@@H](NC(=N)N)CN2C(=O)[C@@H]2C[C@@H](NC(=N)N)CN2C(=O)[C@H]2C[C@@H](N)CN2)NC(=O)[C@@H]2C[C@@H](NC(=N)N)CN2C(=O)[C@@H]2C[C@@H](NC(=N)N)CN2C(=O)[C@H]2C[C@@H](N)CN2)C1`: the result in assay [2], in assay [3] and in assay [5] was Active. Also, the Kd was 1.48 µM in assay [4], 0.4 to 0.41 µM in assay [1], 3.52 µM in assay [6] and 1.14 µM in assay [7].

As for `N=C(N)N[C@@H]1C[C@@H](C(=O)NCCCC[C@H](NC(=O)[C@@H]2C[C@@H](NC(=N)N)CN2C(=O)[C@H]2C[C@@H](N)CN2C(=O)[C@@H]2C[C@@H](NC(=N)N)CN2)C(=O)N[C@@H](CCCCNC(=O)c2cnccn2)C(=O)N[C@@H](CCCCNC(=O)c2cnccn2)C(=O)NCCN(CC(=O)N[C@@H](Cc2ccc(O)cc2)C(N)=O)C(=O)Cn2cnc3c(=O)[nH]c(N)nc32)N(C(=O)[C@H]2C[C@@H](N)CN2C(=O)[C@@H]2C[C@@H](NC(=N)N)CN2)C1`, in assay [1], the affinity, expressed as Kd, was 1.12 µM.

Regarding `N=C(N)N[C@@H]1C[C@@H](C(=O)N2C[C@H](N)C[C@@H]2C(=O)N[C@@H](Cc2ccc(O)cc2)C(N)=O)N(C(=O)[C@H]2C[C@@H](N)CN2C(=O)[C@H](CCCCNC(=O)[C@H]2C[C@@H](N)CN2C(=O)[C@@H]2C[C@@H](NC(=N)N)CN2C(=O)[C@H]2C[C@@H](N)CN2)NC(=O)[C@H]2C[C@@H](N)CN2C(=O)[C@@H]2C[C@@H](NC(=N)N)CN2C(=O)[C@H]2C[C@@H](N)CN2)C1`, the Kd in assay [1] is 0.72 µM.

In turn, `N=C(N)N[C@@H]1C[C@@H](C(=O)N[C@H]2CN[C@@H](C(=O)N[C@@H](Cc3ccc(O)cc3)C(N)=O)C2)N(C(=O)CN(CCNC(=O)[C@H](CCCCNC(=O)[C@@H]2C[C@@H](NC(=N)N)CN2C(=O)[C@H]2C[C@@H](N)CN2C(=O)[C@@H](N)CCCCNC(=O)c2cnccn2)NC(=O)[C@@H]2C[C@@H](NC(=N)N)CN2C(=O)[C@H]2C[C@@H](N)CN2C(=O)[C@@H](N)CCCCNC(=O)c2cnccn2)C(=O)Cn2cnc3c(=O)[nH]c(N)nc32)C1` displayed a Kd in assay [1] of 1.11 µM.
